Assay outcomes: PubChem, The Scripps Research Institute Molecular Screening Center
Rows were chosen to be rich in hits. Some 1.9% of all compounds tested hit in one or more screens of this group.
PLCb3 inh – inhibitors of human phospholipase C beta3. Q01970. Purified PLC-beta3, fluorogenic substrate, fluorescence. inhibition, % at 12.2 µM. 370,000 compounds, 0.18% hits. AID 720704; in the data active means inhibition above about 11%;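 further: 0% = median of compound wells on plate and 100% = full blocker control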
PLCg1 inh – inhibitors of human phospholipase C gamma1; P19174; purified PLC-gamma1, fluorogenic substrate, fluorescence; inhibition, % at 12.2 µM; 370,000 compounds, 0.84% hits; in the data active means inhibition above about 9.5%
Tb MetRS inh – blocks T. brucei methionyl-tRNA synthetase activity; purified T. brucei MetRS, ATP depletion, Kinase-Glo luminescence; inhibition, % at 11.9 µM; 360,000 compounds, 0.4% hits; AID 624268;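 active means inhibition above a per-plate cutoff of the control wells' mean inhibition plus 3 SD, cut at about 5.5% in these data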;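 further: 0% = DMSO wells median and 100% = median of wells with control inhibitor compound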
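Material: parasite MetRS enzyme / Replication: singlicate, one well per compound / Signal: luminescence of leftover ATP / Schedule: 2 h aminoacylation at 25 °C after 15 min preincubation / Medium: HEPES-MgCl2-KCl buffer plus DTT, spermine, BSA, pyrophosphatase / Doses: 11.9 µM single point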
HGIII-sPLA2 inh – Inhibits HGIII-sPLA2 liposome hydrolysis, primary screen | inhibition, % at 12.2 µM | QFRET BODIPY PC-A2 liposome hydrolysis, fluorescence | 370,000 compounds, 0.56% hits | AID 743126;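 active means inhibition above mean plus 3 SD of compounds lying within the high and low control bounds, cut at about 19% in these data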;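 further: 0% = median of test compound wells and 100% = no enzyme DMSO wells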
Target sequence (Q9NZ20 whole entry, looked up): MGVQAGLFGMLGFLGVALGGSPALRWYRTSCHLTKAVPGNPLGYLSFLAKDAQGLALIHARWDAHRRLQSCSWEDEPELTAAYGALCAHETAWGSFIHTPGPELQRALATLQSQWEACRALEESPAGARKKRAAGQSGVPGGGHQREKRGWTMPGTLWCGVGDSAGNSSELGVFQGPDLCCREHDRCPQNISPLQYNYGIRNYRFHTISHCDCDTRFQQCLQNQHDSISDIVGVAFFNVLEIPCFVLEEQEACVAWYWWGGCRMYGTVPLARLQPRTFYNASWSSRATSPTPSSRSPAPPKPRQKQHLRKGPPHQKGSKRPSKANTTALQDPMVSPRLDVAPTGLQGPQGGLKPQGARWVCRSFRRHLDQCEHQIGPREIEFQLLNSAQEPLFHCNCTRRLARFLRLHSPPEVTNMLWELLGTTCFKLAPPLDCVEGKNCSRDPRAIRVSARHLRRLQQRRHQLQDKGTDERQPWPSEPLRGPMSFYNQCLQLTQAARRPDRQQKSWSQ
TbMetRS confirm – confirmation of Trypanosoma brucei MetRS inhibitors; 1,400 compounds, 93% hits; shares compounds with Tb MetRS inh; AID 624412; T. brucei MetRS enzyme, luminescence (ATP depletion); inhibition, % at 11.9 µM; in the data active means inhibition above about 7%
Jurkat cytotox – counter-screen for T. brucei MetRS inhibitors: Jurkat cell cytotoxicity; shares compounds with Tb MetRS inh; Jurkat cells viability, ATP luminescence; inhibition, % at 8.3 µM; 1,400 compounds, 12% hits; in the data active means inhibition above about 15%;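 further: 0% = vehicle and 100% = reference inhibitor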
Tb MetRS inh FP – orthogonal test for Trypanosoma brucei MetRS inhibitors; shares compounds with Tb MetRS inh; inhibition, % at 11.9 µM; 1,400 compounds, 44% hits; purified T. brucei MetRS, fluorescence polarization; in the data active means inhibition above about 17%;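 further: 0% = vehicle wells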
Starred values were filed as active, the others as inactive; x = not tested or not shown; ! = a repeat was not active.

SMILES	PLCb3 inh	PLCg1 inh	Tb MetRS inh	HGIII-sPLA2 inh	TbMetRS confirm	Jurkat cytotox	Tb MetRS inh FP
Cc1ccc(C)c(NC(=O)CN(C)C(=O)c2cccc(S(=O)(=O)N(C)C)c2)c1	3	3	0	1	x	x	x
COC(=O)C1=C(C)N(Cc2ccc(C(F)(F)F)cc2)C(=NCc2ccccc2)NC1c1cccc(F)c1 (stereo not given)	7	6	x	-7	x	x	x
O=C(CC(=O)Nc1ccc(Br)cc1)Nc1ccc(Br)cc1	-9	1	7.0*	-34	11*	-3	10
OC(c1cc(F)cc(Cl)c1)c1ncc(-c2cccc(C(F)(F)F)c2)[nH]1 (stereo not given)	-2	-2	16*	-2	45*	4	31*
S=C(NCc1cccnc1)Nc1cc(Cl)cc(Cl)c1	-4	0	24*	2	52*	5	30*
Cc1ccc(-c2[nH]ncc2/C=N/n2c(COc3ccccc3)nc3ccccc3c2=O)cc1	0	-1	-1	-8	x	x	x
COc1ccc(NC(=O)CN2CCC(C(N)=O)CC2)cc1	6	1	0	4	x	x	x
OC(CN1CCCCCC1)CN(c1ccccc1)c1ccccc1 (stereo not given)	-7	-3	0	8	x	x	x
COCCN1C(=O)C2=C(C1=O)C1N(C)c3ccccc3[C@@]13C[C@@H](CO)N(C(=O)CCC(=O)OC)C3=N2 (stereo not given in full)	1	-4	x	-3	x	x	x
NC(=NCc1ccccc1)NN=Cc1ccnc2ccccc12	5	4	7.1*	2	10*	12	7
O=C(C[C@H]1C(=O)N(Cc2ccccc2)C[C@@H]1Cc1ccccc1)Nc1ccc(Br)cc1	-1	1	10*	-6	30*	7	8
CCn1c(-c2ccccc2)c[nH]c1=S	6	0	-1	7	x	x	x
CCCOc1ccc(-c2cc(C(C)=O)c3n(c2=O)CCC3)cc1	-19	-10	x	11	x	x	x
CC(=O)c1cccc(NC(=O)C(C)N(C)CC(=O)Nc2ccc(Cl)cc2)c1 (stereo not given)	-6	1	35*	-13	53*	6	25*
Cn1c(O)c(/C=N/NC(=O)c2cc3ccccc3cc2O)c2ccccc21	-80	-49	1	0	x	x	x
Cc1cccc(CN2CCc3c([nH]c4ccccc34)C2)c1	-77	-69	5.8*	6	15*	13	7
O=C(O)CC1S/C(=N/N=C/c2ccccn2)NC1=O (stereo not given)	-5	4	0	0	x	x	x
CCC[C@@H](CN[C@@H](CNC)C(C)C)NCCCCc1ccccc1	2	1	0	19	x	x	x
O=C(NCc1nc2ccccc2[nH]1)C1=C[C@H](c2csc3ccccc23)C[C@H](OCc2ccc(CO)cc2)O1	-52	-50	58*	-17	93*	4	62*
Cc1cccc(C)c1NC(=O)[C@H]1CC(=O)O[C@@H]1c1ccccc1	5	8	x	6	x	x	x
O=C(CCCNC(=O)c1ccc(Cl)cc1)Nc1ccc(Br)cc1	-1	3	9.1*	-9	60*	6	43*
COC(=O)[C@]12C[C@H](CC(=O)N3CCCC3)C(=O)N(CCC3=CCCCC3)C1=C[C@H](C(C)(C)C)O[C@@H]2C	2	2	x	1	x	x	x
COc1ccccc1N1CCN(C(=O)C(=O)c2c(C)[nH]c3ccccc23)CC1	-3	2	6.6*	-8	19*	1	4
Cc1ccc(C)c2sc(N3CCN(C(=O)c4ccc([N+](=O)[O-])o4)CC3)nc12	-6	1	0	10	x	x	x
O=C(C[C@H]1C(=O)N(Cc2cccnc2)C[C@@H]1Cc1ccccc1)Nc1ccc(Br)cc1	2	1	41*	-18	67*	11	41*
SMILES	PLCb3 inh	PLCg1 inh	Tb MetRS inh	HGIII-sPLA2 inh	TbMetRS confirm	Jurkat cytotox	Tb MetRS inh FP
Cc1nc(Nc2ccccc2)[nH]c(=O)c1CCC(C)C	6	2	7.5*	1	52*	9	24*
Cc1ccc(S[C@@H](CCN2CC[C@H](C)CCC2=O)c2ccccc2)cc1	1	-2	0	1	x	x	x
Clc1ccc2[nH]c3c(NCCN4CCOCC4)ncnc3c2c1	-16	-16	42*	2	62*	3	26*
O=C(CSCc1ccc([N+](=O)[O-])cc1)N/N=C/c1cccnc1	3	1	9.2*	1	34*	-4	10
COC(=O)c1cnc(Nc2nc(C(N)c3ccccc3Cl)cs2)nc1C(F)(F)F (stereo not given)	7	-1	0	13	x	x	x
CCC(=O)N1CCc2cc(Br)c(S(=O)(=O)NCCCN(CC)Cc3ccccc3)cc21	1	-2	x	1	x	x	x
OC(c1ccc(Cl)c(Cl)c1)c1ncc(-c2ccc(Cl)cc2)[nH]1 (stereo not given)	1	1	51*	-10	86*	-2	66*
O=C1CC(SCCc2nc3ccccc3[nH]2)C(=O)N1c1ccc(F)c(Cl)c1 (stereo not given)	-2	-1	33*	-19	54*	1	30*
CN(C)CCOCCOc1ccc(Cl)cc1Br	-6	-1	5.7*	1	9.5*	4	8
C(=C\c1ccccn1)/c1ccccn1	-2	8	0	1	x	x	x
COc1cc(CNc2nc3ccccc3[nH]2)cc(OC)c1OC	2	1	16*	0	32*	11	9
COCc1cc(N2CCN(C(=O)OC(C)(C)C)C[C@H]2C)ccc1N1CCS(=O)(=O)CC1	-3	-3	x	2	x	x	x
OC(c1cc(Cl)cc(Cl)c1)c1ncc(-c2ccccc2F)[nH]1 (stereo not given)	5	8	30*	-7	67*	5	43*
O=C(NN1CCOCC1)c1cccc(Br)c1	-4	1	-1	0	x	x	x
O=C(O)CN1C(=O)/C(=C\c2ccc(OC(=O)c3ccco3)cc2)SC1=S	-6	-4	8.8*	-20	27*	-5	15
CCc1nnc(NC(=O)CCC(=O)N2CCN(CCc3ccccc3)CC2)s1	6	8	0	1	x	x	x
O=C(CN1CCN(c2ccccc2F)CC1)c1c[nH]c2ccc(F)cc12	-5	-5	11*	-6	17*	-10	2
COc1cccc(NC(=O)Nc2c(-c3ccc(F)cc3)nc3ncccn23)c1	-397	-325	x	0	x	x	x
Cc1ccc2nc(C3CCCN(C(=O)NCc4ccccc4)C3)[nH]c2c1 (stereo not given)	3	8	15*	6	23*	-3	9
O=C(Cc1ccc(Br)cc1)Nc1ccc(Cl)cc1	7	2	5	-5	x	x	x
O=C(C[C@H]1C(=O)N(Cc2ccccc2)C[C@@H]1c1ccc(Br)cc1)Nc1ccc(Br)cc1	-1	1	77*	-4	94*	6	83*
O=C(C(=O)N1CCN(c2cccc(Cl)c2)CC1)c1c[nH]c2ccccc12	6	2	9.4*	-24	12*	0	7
